Test results reported in ChEMBL document CHEMBL1129475, “Water soluble inhibitors of topoisomerase I: quaternary salt derivatives of camptothecin” (J Med Chem, 1996).
pIC50: −log10 of the molar value. Converted amounts (≈) assume the structure as drawn.

Legend:
[1] = Solubility was measured in D2O using 1H NMR integration of the C-20 ethyl group against internal standard 1,4-dioxane; type: physicochemical
Outline: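 Compound equilibrated ≥30 min in D2O containing 1,4-dioxane (0.015 M standardized solution) as internal standard, then filtered. 300-MHz ¹H spectrum; the C-18 methyl triplet at 0.8–0.9 ppm was integrated against the dioxane signal at 3.75 ppm.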

SK-OV-3 = assay: Human tumor cell cytotoxicity assay was performed using MTT (SK-OV3 cell line ); type: functional, cell-based
[2] = MDR ratio is defined as the quotient of SKVLB IC50/SKOV3 IC50; type: functional
Outline: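 Ratio of SKVLB IC50 to SKOV3 IC50, each from the 96 h MTT cytotoxicity assay with a four-parameter logistic fit.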

HT-29 = assay: Human tumor cell cytotoxicity assay was performed using MTT (HT-29 cell line ); type: functional, cell-based
SK-VLB = assay: Human tumor cell cytotoxicity assay was performed using MTT (SKVLB cell line ); type: functional, cell-based
Mus musculus [3] = assay: Delay in tumor growth in drug treated animals compared to controls at a dose of 100(mg/kg); type: functional
Outline: (§1)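 Tumor growth delay in nude mice with HT-29 xenografts, N=6. The dose from a single s.c. bolus in tumor-free mice was split into three s.c. portions given over one day. T/C = difference in days for tumors to reach 500% of initial volume, treated versus control.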

Mus musculus [4] = species: Mus musculus; assay: Maximally tolerated dose that caused <=30% body weight loss in mice; type: functional
Outline: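 Highest single s.c. bolus dose in tumor-free nude mice causing ≤30% body weight loss.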

Mus musculus [5] = assay: Efficacy against HT-29 human colon xenograft infected mice expressed as tumor growth ratio at dose 9.5 mg/Kg; type: functional
Outline: (§2)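 Female nu/nu mice (18-24 g) carrying subcutaneous HT-29 flank tumors; N=6 per group. Compound given s.c. twice weekly for 5 weeks over a dose range including the highest dose found in naive mice. Caliper tumor volume = length×width²/2. T/B = tumor volume at end of treatment over initial volume. Body weight monitored; mean weight loss per group.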

Mus musculus [6] = assay: Efficacy against HT-29 human colon xenograft infected mice expressed as tumor growth ratio at dose 10.5 mg/Kg; type: functional; outline: as §2
Mus musculus [7] = assay: Mean body weight loss for animals in all experimental conditions at dose 9.5 mg/Kg in HT-29 human colon xenograft infected mice; type: functional; outline: as §2
Mus musculus [8] = assay: Compound was tested for number of deaths of the animals at a dose of 11 mg/Kg in mice; type: ADME, organism-based; settings: in vivo; outline: as §2
Mus musculus [9] = assay: Mean body weight loss for animals in all experimental conditions at dose 11 mg/Kg in HT-29 human colon xenograft infected mice; type: functional; outline: as §2
Mus musculus [10] = assay: Compound was tested for number of deaths of the animals at a dose of 9.5 mg/Kg in mice; type: ADME, organism-based; settings: in vivo; outline: as §2
Mus musculus [11] = assay: Mean body weight loss for animals in all experimental conditions at dose 10.5 mg/Kg in HT-29 human colon xenograft infected mice; type: functional; outline: as §2
Mus musculus [12] = assay: Efficacy against HT-29 human colon xenograft infected mice expressed as tumor growth ratio at dose 11 mg/Kg; type: functional
Outline: (§3)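 Female nu/nu mice (18-24 g) bearing subcutaneous HT-29 flank tumours, N=6 per group. Dosed subcutaneously twice weekly for 5 weeks over a dose range that included the highest dose, which was set in naive mice. Caliper volume = length×width²/2. T/B = group mean tumour volume at end of treatment divided by initial mean volume.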

Mus musculus [13] = assay: Compound was tested for number of deaths of the animals at a dose of 10.5 mg/Kg in mice; type: ADME, organism-based; settings: in vivo; outline: as §2
Mus musculus [14] = assay: Delay in tumor growth in drug treated animals compared to controls at a dose of 48(mg/kg); type: functional; outline: as §1
Mus musculus [15] = assay: Efficacy against HT-29 human colon xenograft infected mice expressed as tumor growth ratio at dose 8 mg/Kg; type: functional; outline: as §2
Mus musculus [16] = assay: Delay in tumor growth in drug treated animals compared to controls at a dose of 80(mg/kg); type: functional; outline: as §1
Mus musculus [17] = assay: Compound was tested for number of deaths of the animals at a dose of 14 mg/Kg in mice; type: ADME, organism-based; settings: in vivo; outline: as §2
Mus musculus [18] = assay: Mean body weight loss for animals in all experimental conditions at dose 14 mg/Kg in HT-29 human colon xenograft infected mice; type: functional; outline: as §2
Mus musculus [19] = assay: Compound was tested for number of deaths of the animals at a dose of 12 mg/Kg in mice; type: ADME, organism-based; settings: in vivo; outline: as §2
Mus musculus [20] = assay: Mean body weight loss for animals in all experimental conditions at dose 12 mg/Kg in HT-29 human colon xenograft infected mice; type: functional; outline: as §2
Mus musculus [21] = assay: Efficacy against HT-29 human colon xenograft infected mice expressed as tumor growth ratio at dose 14 mg/Kg; type: functional; outline: as §2
Mus musculus [22] = assay: Mean body weight loss for animals in all experimental conditions at dose 8 mg/Kg in HT-29 human colon xenograft infected mice; type: functional; outline: as §2
Mus musculus [23] = assay: Compound was tested for number of deaths of the animals at a dose of 8 mg/Kg in mice; type: ADME, organism-based; settings: in vivo; outline: as §2
Mus musculus [24] = assay: Efficacy against HT-29 human colon xenograft infected mice expressed as tumor growth ratio at dose 12 mg/Kg; type: functional; outline: as §2
Mus musculus [25] = assay: Compound was tested for number of deaths of the animals at a dose of 9 mg/Kg in mice; type: ADME, organism-based; settings: in vivo; outline: as §2
Mus musculus [26] = assay: Efficacy against HT-29 human colon xenograft infected mice expressed as tumor growth ratio at dose 7 mg/Kg; type: functional; outline: as §3
Mus musculus [27] = assay: Compound was tested for number of deaths of the animals at a dose of 5 mg/Kg in mice; type: ADME, organism-based; settings: in vivo; outline: as §2
Mus musculus [28] = assay: Efficacy against HT-29 human colon xenograft infected mice expressed as tumor growth ratio at dose 5 mg/Kg; type: functional; outline: as §3
Mus musculus [29] = assay: Efficacy against HT-29 human colon xenograft infected mice expressed as tumor growth ratio at dose 9 mg/Kg; type: functional; outline: as §3
Mus musculus [30] = assay: Compound was tested for number of deaths of the animals at a dose of 7 mg/Kg in mice; type: ADME, organism-based; settings: in vivo; outline: as §2
Mus musculus [31] = assay: Mean body weight loss for animals in all experimental conditions at dose 5 mg/Kg in HT-29 human colon xenograft infected mice; type: functional
Outline: (§4)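 HT-29 subcutaneous xenografts in female nu/nu mice, N=6 per group. Subcutaneous dosing twice weekly for 5 weeks. Body weight was monitored and reported as mean percent loss per group. A loss of 30% or more was considered lethal.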

Mus musculus [32] = assay: Delay in tumor growth in drug treated animals compared to controls at a dose of 54(mg/kg); type: functional
Mus musculus [33] = assay: Mean body weight loss for animals in all experimental conditions at dose 9 mg/Kg in HT-29 human colon xenograft infected mice; type: functional; outline: as §4
Mus musculus [34] = assay: Mean body weight loss for animals in all experimental conditions at dose 7 mg/Kg in HT-29 human colon xenograft infected mice; type: functional; outline: as §4

`CC[C@@]1(O)C(=O)OCc2c1cc1n(c2=O)Cc2c-1nc1cc3c(cc1c2Cn1cc[n+](C)c1)OCCO3` gave a solubility [1] of 1300 µg/mL.

With `CC[C@@]1(O)C(=O)OCc2c1cc1n(c2=O)Cc2c-1nc1cc3c(cc1c2Cn1ccnc1)OCCO3` the solubility [1] was < 500 µg/mL.

With `CC[C@@]1(O)C(=O)OCc2c1cc1n(c2=O)Cc2c-1nc1cc3c(cc1c2C[n+]1cccc(CO)c1)OCO3` the pIC50 (SK-OV-3) was 7.96, the Ratio [2] was 2 and the pIC50 (HT-29) was 7.89. For the same compound, the pIC50 (SK-VLB) was 7.64, the T/C (Mus musculus [3]) was 9 days and the MTD (Mus musculus [4]) was >100 mg/kg. The solubility [1] was > 4400 µg/mL.

`CC[C@@]1(O)C(=O)OCc2c1cc1n(c2=O)Cc2c-1nc1cc3c(cc1c2C[n+]1ccc(CO)cc1)OCCO3` gave a solubility [1] of 1100 µg/mL.

`CC[C@@]1(O)C(=O)OCc2c1cc1n(c2=O)Cc2c-1nc1cc3c(cc1c2Cn1cc[n+](C)c1)OCO3` gave a pIC50 (SK-OV-3) of 6.96, an Efficacy (Mus musculus [5]) of 6.74 and an Efficacy (Mus musculus [6]) of 3.84. It also gave a Ratio [2] of 9, a pIC50 (HT-29) of 7.12 and a BW loss (Mus musculus [7]) of 4%. It also gave a pIC50 (SK-VLB) of 6.00, a Deaths (Mus musculus [8]) of 0 and a BW loss (Mus musculus [9]) of 16%. For the same compound, the T/C (Mus musculus [3]) was 14 days, the Deaths (Mus musculus [10]) was 0 and the MTD (Mus musculus [4]) was 100 mg/kg. For the same compound, the solubility [1] was > 3500 µg/mL, the BW loss (Mus musculus [11]) was 12% and the Efficacy (Mus musculus [12]) was 2.85. It also gave a Deaths (Mus musculus [13]) of 0.

Compound `CC[C@@]1(O)C(=O)OCc2c1cc1n(c2=O)Cc2c-1nc1cc3c(cc1c2C[n+]1ccccn1)OCCO3` has a pIC50 (SK-OV-3) of 7.16, a Ratio [2] of 1 and a pIC50 (SK-VLB) of 7.03. It also gave a solubility [1] of 910 µg/mL.

`CC[C@@]1(O)C(=O)OCc2c1cc1n(c2=O)Cc2c-1nc1cc3c(cc1c2C[n+]1ccccc1)OCCO3` showed a pIC50 (SK-OV-3) of 7.07, a Ratio [2] of 1 and a pIC50 (HT-29) of 7.08. The pIC50 (SK-VLB) was 7.08 and the solubility [1] was 1800 µg/mL.

In the case of `CC[C@@]1(O)C(=O)OCc2c1cc1n(c2=O)Cc2c-1nc1cc3c(cc1c2C[n+]1ccccn1)OCO3`, the pIC50 (SK-OV-3) was 7.08, the Ratio [2] was 2 and the pIC50 (SK-VLB) was 6.89. For the same compound, the solubility [1] was > 3100 µg/mL.

`CC[C@@]1(O)C(=O)OCc2c1cc1n(c2=O)Cc2c-1nc1cc3c(cc1c2C[n+]1ccncc1)OCO3` showed a T/C (Mus musculus [14]) of 11 days, a pIC50 (SK-OV-3) of 8.22 and a Ratio [2] of 4. It also gave a pIC50 (HT-29) of 7.34, a pIC50 (SK-VLB) of 7.64 and an MTD (Mus musculus [4]) of 80 mg/kg. The solubility [1] was 1400 µg/mL.

`CC[C@@]1(O)C(=O)OCc2c1cc1n(c2=O)Cc2c-1nc1cc3c(cc1c2C[n+]1ccccc1)OCO3` gave a pIC50 (SK-OV-3) of 7.13, a Ratio [2] of 1 and a pIC50 (HT-29) of 7.15. The pIC50 (SK-VLB) was 7.14, the T/C (Mus musculus [3]) was 4 days and the MTD (Mus musculus [4]) was >100 mg/kg. For the same compound, the solubility [1] was > 4500 µg/mL.

With `CC[C@@]1(O)C(=O)OCc2c1cc1n(c2=O)Cc2c-1nc1cc3c(cc1c2Cn1ccnc1)OCO3` the solubility [1] was < 500 µg/mL.

With `COc1cccc2c1C(=O)c1c(O)c3c(c(O)c1C2=O)C[C@@](O)(C(=O)CO)C[C@@H]3O[C@H]1C[C@H](N)[C@H](O)[C@H](C)O1` [DOXORUBICIN] the Ratio [2] was 160 and the solubility [1] was > 2000 µg/mL.

`CC[C@@]1(O)C(=O)OCc2c1cc1n(c2=O)Cc2c-1nc1cc3c(cc1c2C[n+]1cccc(CO)c1)OCCO3` gave a solubility [1] of 1200 µg/mL.

Compound `CC[C@@]1(O)C(=O)OCc2c1cc1n(c2=O)Cc2c-1nc1cc3c(cc1c2C[n+]1ccncc1)OCCO3` has an Efficacy (Mus musculus [15]) of 2.1, a T/C (Mus musculus [16]) of 14 days and a Deaths (Mus musculus [17]) of 0. For the same compound, the BW loss (Mus musculus [18]) was 13%, the Deaths (Mus musculus [19]) was 0 and the BW loss (Mus musculus [20]) was 27%. The Efficacy (Mus musculus [21]) was 0.32, the pIC50 (SK-OV-3) was 7.96 and the BW loss (Mus musculus [22]) was 21%. The Ratio [2] was 80, the Deaths (Mus musculus [23]) was 0 and the pIC50 (HT-29) was 7.80. The pIC50 (SK-VLB) was 6.06, the MTD (Mus musculus [4]) was 100 mg/kg and the solubility [1] was 1400 µg/mL. It also gave an Efficacy (Mus musculus [24]) of 0.7.

Compound `CC[C@@]1(O)C(=O)OCc2c1cc1n(c2=O)Cc2cc3c(CN(C)C)c(O)ccc3nc2-1` [TOPOTECAN] has a Deaths (Mus musculus [25]) of 2, an Efficacy (Mus musculus [26]) of 7 and a Deaths (Mus musculus [27]) of 0. For the same compound, the Efficacy (Mus musculus [28]) was 8.6, the Efficacy (Mus musculus [29]) was 4.3 and the Deaths (Mus musculus [8]) was 0. The BW loss (Mus musculus [9]) was 23%, the MTD (Mus musculus [4]) was 54 mg/kg and the Deaths (Mus musculus [30]) was 0. The solubility [1] was 2100 µg/mL (≈ 4.98 mM), the BW loss (Mus musculus [31]) was 15% and the T/C (Mus musculus [32]) was 10 days. For the same compound, the BW loss (Mus musculus [33]) was 17%, the Efficacy (Mus musculus [12]) was 2.9 and the BW loss (Mus musculus [34]) was 11%.
